Tested on: U2OS
Experiment: Multiplex assay against U2OS
Assay type: toxicity, cell-based
Details: human
How it was run: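 Imaging took place on a CQ1 microscope at 37°C and 5% CO2 once compound had been added to live cells stained at seeding with Hoechst33342, BioTracker Green Microtubule Cytoskeleton Dye, MitoTracker Red and Annexin V Alexa Fluor 680. CellPathfinder machine-learning gating classed cells as Hoechst high-intensity objects or normal cells, classed normal cells as having healthy, pyknosed or fragmented nuclei, and classed pyknosed cells as mitotic or apoptotic. Tubulin, mitochondrial-mass and membrane-permeability phenotypes are per cents of the healthy-nucleus cells.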

[1] = 12 h, 1 µM, compound concentration 1 uM, replicate 1
[2] = 12 h, 1 µM, compound concentration 1 uM, replicate 2
[3] = 12 h, 10 µM, compound concentration 10 uM, replicate 1
[4] = 12 h, 10 µM, compound concentration 10 uM, replicate 2
[5] = 24 h, 1 µM, compound concentration 1 uM, replicate 1
[6] = 24 h, 1 µM, compound concentration 1 uM, replicate 2
[7] = 24 h, 10 µM, compound concentration 10 uM, replicate 1
[8] = 24 h, 10 µM, compound concentration 10 uM, replicate 2
[9] = 48 h, 1 µM, compound concentration 1 uM, replicate 1
[10] = 48 h, 1 µM, compound concentration 1 uM, replicate 2
[11] = 48 h, 10 µM, compound concentration 10 uM, replicate 1
[12] = 48 h, 10 µM, compound concentration 10 uM, replicate 2

For `CC(C)c1noc(N2CCC(COc3ccc(-c4ccc(S(C)(=O)=O)cc4)nc3)CC2)n1` [GSK-1292263], the “Population Apoptotic (%)” value [1] was 72%, the “Population Fragmented Nuclei (%)” value [1] was 27% and the “Population Healthy Nuclei (%)” value [1] was 62%. For the same compound, the “Population Hoechst High Intensity Objects (%)” value [1] was 2%, the “Population Membrane Permeable-Phenotype (%)” value [1] was 3% and the “Population Mitochondria Different-Phenotype (%)” value [1] was 2%. For the same compound, the “Population Mitotic Cells (%)” value [1] was 27%, the “Population Normal (%)” value [1] was 97% and the “Population Pyknosed Nuclei (%)” value [1] was 10%. The “Population Tubulin-Different-Phenotype (%)” value [1] was 0%, the “Total Cell Count” value [1] was 177 and the “Population Apoptotic (%)” value [2] was 100%. For the same compound, the “Population Fragmented Nuclei (%)” value [2] was 16%, the “Population Healthy Nuclei (%)” value [2] was 77% and the “Population Hoechst High Intensity Objects (%)” value [2] was 1%. For the same compound, the “Population Membrane Permeable-Phenotype (%)” value [2] was 4%, the “Population Mitochondria Different-Phenotype (%)” value [2] was 0% and the “Population Mitotic Cells (%)” value [2] was 0%. The “Population Normal (%)” value [2] was 98%, the “Population Pyknosed Nuclei (%)” value [2] was 5% and the “Population Tubulin-Different-Phenotype (%)” value [2] was 2%. For the same compound, the “Total Cell Count” value [2] was 114, the “Population Apoptotic (%)” value [3] was 90% and the “Population Fragmented Nuclei (%)” value [3] was 31%. The “Population Healthy Nuclei (%)” value [3] was 60%, the “Population Hoechst High Intensity Objects (%)” value [3] was 2% and the “Population Membrane Permeable-Phenotype (%)” value [3] was 10%. For the same compound, the “Population Mitochondria Different-Phenotype (%)” value [3] was 6%, the “Population Mitotic Cells (%)” value [3] was 10% and the “Population Normal (%)” value [3] was 97%. The “Population Pyknosed Nuclei (%)” value [3] was 7%, the “Population Tubulin-Different-Phenotype (%)” value [3] was 6% and the “Total Cell Count” value [3] was 262. For the same compound, the “Population Apoptotic (%)” value [4] was 100%, the “Population Fragmented Nuclei (%)” value [4] was 20% and the “Population Healthy Nuclei (%)” value [4] was 73%. The “Population Hoechst High Intensity Objects (%)” value [4] was 0%, the “Population Mitochondria Different-Phenotype (%)” value [4] was 8% and the “Population Mitotic Cells (%)” value [4] was 0%. For the same compound, the “Population Normal (%)” value [4] was 100%, the “Population Pyknosed Nuclei (%)” value [4] was 5% and the “Total Cell Count” value [4] was 134. For the same compound, the “Population Apoptotic (%)” value [5] was 63%, the “Population Fragmented Nuclei (%)” value [5] was 32% and the “Population Healthy Nuclei (%)” value [5] was 57%. The “Population Hoechst High Intensity Objects (%)” value [5] was 1%, the “Population Membrane Permeable-Phenotype (%)” value [5] was 5% and the “Population Mitochondria Different-Phenotype (%)” value [5] was 2%. The “Population Mitotic Cells (%)” value [5] was 36%, the “Population Normal (%)” value [5] was 98% and the “Population Pyknosed Nuclei (%)” value [5] was 9%. The “Population Tubulin-Different-Phenotype (%)” value [5] was 3%, the “Total Cell Count” value [5] was 236 and the “Population Apoptotic (%)” value [6] was 66%. The “Population Fragmented Nuclei (%)” value [6] was 15%, the “Population Healthy Nuclei (%)” value [6] was 77% and the “Population Hoechst High Intensity Objects (%)” value [6] was 0%. The “Population Membrane Permeable-Phenotype (%)” value [6] was 2%, the “Population Mitotic Cells (%)” value [6] was 33% and the “Population Normal (%)” value [6] was 99%. The “Population Pyknosed Nuclei (%)” value [6] was 6%, the “Population Tubulin-Different-Phenotype (%)” value [6] was 1% and the “Total Cell Count” value [6] was 145. For the same compound, the “Population Apoptotic (%)” value [7] was 92%, the “Population Fragmented Nuclei (%)” value [7] was 25% and the “Population Healthy Nuclei (%)” value [7] was 65%. For the same compound, the “Population Hoechst High Intensity Objects (%)” value [7] was 0%, the “Population Membrane Permeable-Phenotype (%)” value [7] was 10% and the “Population Mitochondria Different-Phenotype (%)” value [7] was 3%. For the same compound, the “Population Mitotic Cells (%)” value [7] was 7%, the “Population Normal (%)” value [7] was 99% and the “Population Pyknosed Nuclei (%)” value [7] was 9%. The “Population Tubulin-Different-Phenotype (%)” value [7] was 3%, the “Total Cell Count” value [7] was 284 and the “Population Apoptotic (%)” value [8] was 66%. For the same compound, the “Population Fragmented Nuclei (%)” value [8] was 15%, the “Population Healthy Nuclei (%)” value [8] was 75% and the “Population Hoechst High Intensity Objects (%)” value [8] was 2%. For the same compound, the “Population Membrane Permeable-Phenotype (%)” value [8] was 6%, the “Population Mitochondria Different-Phenotype (%)” value [8] was 5% and the “Population Mitotic Cells (%)” value [8] was 33%. The “Population Normal (%)” value [8] was 97%, the “Population Pyknosed Nuclei (%)” value [8] was 8% and the “Population Tubulin-Different-Phenotype (%)” value [8] was 2%. The “Total Cell Count” value [8] was 143, the “Population Apoptotic (%)” value [9] was 77% and the “Population Fragmented Nuclei (%)” value [9] was 23%. For the same compound, the “Population Healthy Nuclei (%)” value [9] was 69%, the “Population Hoechst High Intensity Objects (%)” value [9] was 2% and the “Population Membrane Permeable-Phenotype (%)” value [9] was 3%. The “Population Mitochondria Different-Phenotype (%)” value [9] was 3%, the “Population Mitotic Cells (%)” value [9] was 22% and the “Population Normal (%)” value [9] was 97%. For the same compound, the “Population Pyknosed Nuclei (%)” value [9] was 6%, the “Population Tubulin-Different-Phenotype (%)” value [9] was 2% and the “Total Cell Count” value [9] was 339. The “Population Apoptotic (%)” value [10] was 90%, the “Population Fragmented Nuclei (%)” value [10] was 15% and the “Population Healthy Nuclei (%)” value [10] was 74%. For the same compound, the “Population Hoechst High Intensity Objects (%)” value [10] was 1%, the “Population Membrane Permeable-Phenotype (%)” value [10] was 6% and the “Population Mitochondria Different-Phenotype (%)” value [10] was 2%. For the same compound, the “Population Mitotic Cells (%)” value [10] was 10%, the “Population Normal (%)” value [10] was 98% and the “Population Pyknosed Nuclei (%)” value [10] was 10%. For the same compound, the “Population Tubulin-Different-Phenotype (%)” value [10] was 1%, the “Total Cell Count” value [10] was 201 and the “Population Apoptotic (%)” value [11] was 87%. For the same compound, the “Population Fragmented Nuclei (%)” value [11] was 22%, the “Population Healthy Nuclei (%)” value [11] was 68% and the “Population Hoechst High Intensity Objects (%)” value [11] was 4%. For the same compound, the “Population Membrane Permeable-Phenotype (%)” value [11] was 6%, the “Population Mitochondria Different-Phenotype (%)” value [11] was 2% and the “Population Mitotic Cells (%)” value [11] was 12%. The “Population Normal (%)” value [11] was 95%, the “Population Pyknosed Nuclei (%)” value [11] was 9% and the “Population Tubulin-Different-Phenotype (%)” value [11] was 2%. For the same compound, the “Total Cell Count” value [11] was 354, the “Population Apoptotic (%)” value [12] was 83% and the “Population Fragmented Nuclei (%)” value [12] was 12%. The “Population Healthy Nuclei (%)” value [12] was 77%, the “Population Hoechst High Intensity Objects (%)” value [12] was 1% and the “Population Membrane Permeable-Phenotype (%)” value [12] was 5%. For the same compound, the “Population Mitochondria Different-Phenotype (%)” value [12] was 4%, the “Population Mitotic Cells (%)” value [12] was 16% and the “Population Normal (%)” value [12] was 98%. For the same compound, the “Population Tubulin-Different-Phenotype (%)” value [12] was 4% and the “Total Cell Count” value [12] was 189.
